Source: ChEMBL document CHEMBL3526029, “Disposition and metabolism of GSK2251052 in humans: a novel boron-containing antibiotic” (Drug Metab Dispos, 2013)

What was measured:
[1] = system: Blood; assay: Tmax in healthy human whole blood assessed as radioactivity at 1500 mg, iv infusion for 1 hr as single dose; assay type: ADME, organism-based; details: in vivo
In short: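 Healthy men got a single 1500 mg [14C] dose by 1 h i.v. infusion. K2EDTA blood was sampled up to 336 h. Radioactivity in blood and plasma was measured by LSC, with AMS for plasma below LLQ. Parent and M3 were measured by LC/MS/MS (5–10,000 ng/ml range). Noncompartmental analysis used actual times, with t1/2 = ln2/λz and Tmax observed directly, timed from infusion start.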

[2] = Drug recovery in healthy human urine at 1500 mg, iv infusion for 1 hr as single dose after 96 hrs; assay type: ADME, organism-based; details: read-out: Drug recovery
[3] = Drug recovery in healthy human urine at 1500 mg, iv infusion for 1 hr as single dose after 168 hrs; assay type: ADME, organism-based; details: read-out: Drug recovery
[4] = Drug recovery in healthy human feces at 1500 mg, iv infusion for 1 hr as single dose after 240 hrs; assay type: ADME, organism-based; details: faeces, read-out: Drug recovery
[5] = system: Plasma; assay: Volume of distribution at steady state in healthy human plasma assessed as radioactivity at 1500 mg, iv infusion for 1 hr as single dose; assay type: ADME, organism-based; details: in vivo
In short: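 Healthy males got a 1500 mg [14C] dose as a 1-h IV infusion. K2EDTA blood was taken at serial times to 336 h. Radioactivity in blood and plasma was measured by LSC; plasma below 870 ng eq/ml was re-measured by accelerator mass spectrometry. Vss = CL × MRT, with CL = dose/AUC(0-∞), from noncompartmental analysis on actual times.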

[6] = Total drug recovery in healthy human at 1500 mg, iv infusion for 1 hr as single dose after 48 hrs; assay type: ADME, organism-based; details: in vivo, read-out: Drug recovery
In short: (§1)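 Six healthy adult males, fasted ≥10 h, got one 1500 mg [14C]GSK2251052 dose ([…], 0.56 MBq) as a constant-rate 1-h IV infusion in 0.9% NaCl. Urine was collected at 0–6, 6–12 and 12–24 h, then in 24-h blocks to 336 h; feces in 24-h blocks. Urine was counted directly by LSC; feces were homogenized and combusted in duplicate before LSC. Cumulative recovery is given as mean % of dose.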

[7] = Total drug recovery in healthy human at 1500 mg, iv infusion for 1 hr as single dose after 72 hrs; assay type: ADME, organism-based; details: in vivo, read-out: Drug recovery; in short: as §1
[8] = Total drug recovery in healthy human at 1500 mg, iv infusion for 1 hr as single dose after 144 hrs; assay type: ADME, organism-based; details: in vivo, read-out: Drug recovery
[9] = Total drug recovery in healthy human at 1500 mg, iv infusion for 1 hr as single dose after 288 hrs; assay type: ADME, organism-based; details: in vivo, read-out: Drug recovery; in short: as §1
[10] = Total drug recovery in healthy human at 1500 mg, iv infusion for 1 hr as single dose after 336 hrs; assay type: ADME, organism-based; details: in vivo, read-out: Drug recovery; in short: as §1
[11] = system: Homo sapiens; assay: Toxicity in healthy human assessed as serious adverse events at 1500 mg, iv infusion for 1 hr as single dose; assay type: organism-based; details: in vivo
In short: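 Single-center, open-label phase I study in six healthy adult males, fasted ≥10 h. Each got one 1500 mg [14C]GSK2251052 dose as a constant-rate 1-h IV infusion. Safety was monitored throughout, with follow-up for at least 336 h after dosing.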

[12] = Drug recovery in healthy human urine at 1500 mg, iv infusion for 1 hr as single dose after 120 to 336 hrs by HPLC method; assay type: ADME, organism-based; details: in the assay text read “0 to 120 hrs” for “120 to 336 hrs”, read-out: Drug recovery
In short: (§2)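 Urine pooled by weight per subject over 0–120 h; 120–336 h pools from all subjects combined into one composite. Centrifuged at ~21,000g, then supernatant profiled by HPLC (Atlantis T3, ammonium acetate pH 4.5/methanol, 30°C) with radiochemical detection plus MS identification. Results are % of dose, corrected for centrifugation recovery measured by triplicate LSC.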

[13] = Drug metabolism in healthy human urine assessed as (S)-3-(3-(aminomethyl)-1-hydroxy-1,3-dihydrobenzo[c][1,2]oxaborol-7-yloxy)propanoicacid formation at 1500 mg, iv infusion for 1 hr as single dose by mass spectrometry; assay type: ADME, organism-based; details: in vivo
In short: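 Urine was collected through 336 h after a 1500 mg [14C] i.v. 1-h infusion to six men. Samples were pooled by weight (0–120 h per subject; 120–336 h composite) and centrifuged. Profiling used HPLC (Atlantis T3, ammonium acetate pH 4.5/methanol, 30°C) with fraction radioactivity counting. Identity came from Orbitrap positive-ion accurate mass. Values were given as % dose, corrected for recovery.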

[14] = Drug recovery in healthy human urine assessed as total radioactivity at 1500 mg, iv infusion for 1 hr as single dose after 120 to 336 hrs by HPLC method; assay type: ADME, organism-based; details: in vivo, in the assay text read “0 to 120 hrs” for “120 to 336 hrs”; in short: as §2
[15] = Drug metabolism in cynomolgus monkey kidney S9 fraction assessed as (S)-3-(3-(aminomethyl)-1-hydroxy-1,3-dihydrobenzo[c][1,2]oxaborol-7-yloxy)propanoicacid formation at 50 to 500 uM after 3 hrs by liquid scintillation counting in presence of NAD+; assay type: ADME, Macaca fascicularis; details: s9, 3 h
In short: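 [14C]GSK2251052 was incubated in triplicate for 1 or 3 h at 37°C with 4 mg/ml S9 (monkey liver, lung or kidney; human liver), liver cytosol or liver microsomes and 7.5 mM NAD+. Buffer was pyrophosphate at pH 7.4, 8.4 or 8.8. Controls lacked cofactor or enzyme. Reactions were quenched with acetonitrile, counted by LSC, and pooled for radio-HPLC.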

[16] = Drug recovery in healthy human urine at 1500 mg, iv infusion for 1 hr as single dose after 216 hrs; assay type: ADME, organism-based; details: read-out: Drug recovery
[17] = Drug recovery in healthy human urine at 1500 mg, iv infusion for 1 hr as single dose after 264 hrs; assay type: ADME, organism-based; details: read-out: Drug recovery
[18] = Drug recovery in healthy human urine at 1500 mg, iv infusion for 1 hr as single dose after 288 hrs; assay type: ADME, organism-based; details: read-out: Drug recovery
[19] = Drug recovery in healthy human urine at 1500 mg, iv infusion for 1 hr as single dose after 312 hrs; assay type: ADME, organism-based; details: read-out: Drug recovery
[20] = Drug recovery in healthy human feces at 1500 mg, iv infusion for 1 hr as single dose after 24 hrs; assay type: ADME, organism-based; details: read-out: Drug recovery
[21] = Drug recovery in healthy human feces at 1500 mg, iv infusion for 1 hr as single dose after 72 hrs; assay type: ADME, organism-based; details: read-out: Drug recovery
[22] = Drug metabolism in cynomolgus monkey liver S9 fraction assessed as (S)-3-(3-(aminomethyl)-1-hydroxy-1,3-dihydrobenzo[c][1,2]oxaborol-7-yloxy)propanoicacid formation at 50 to 500 uM after 3 hrs by liquid scintillation counting in presence of NAD+ and ADH inhibitor 4-MP; assay type: ADME, subcellular, Macaca fascicularis; details: s9, 3 h
In short: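 NAD+ (7.5 mM) incubations of [14C]GSK2251052 with 4 mg/ml monkey liver cytosol or liver S9 in pyrophosphate buffer included 4-MP at 0.6 mM final. Incubations ran in triplicate at 37°C. Extracts were counted by LSC and pooled for radio-HPLC.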

Tmax [1]: 55 min
dose excreted at 96 h [2]: 81.1%
dose excreted at 168 h [3]: 86.4%
dose excreted at 240 h [4]: 7.6%
Vdss [5]: 348 L
dose excreted at 48 h [6]: 70.5%
dose excreted at 72 h [7]: 81.2%
dose excreted at 144 h [8]: 92.6%
dose excreted at 288 h [9]: 97.4%
dose excreted at 336 h [10]: 98.2%
dose excreted [12]: 28.9%
Drug recovery [13]: metabolite_detected
Drug recovery [14]: 83.1%
Drug metabolism [15]: metabolite_not_detected
dose excreted at 216 h [16]: 88.2%
dose excreted at 264 h [17]: 89.3%
dose excreted at 288 h [18]: 89.8%
dose excreted at 312 h [19]: 90.2%
dose excreted at 24 h [20]: 0.1%
dose excreted at 72 h [21]: 4.3%
Drug metabolism [22]: metabolite_not_detected
Structure (SMILES): Cl.N[14CH2][C@H]1OB(O)c2c(OCCCO)cccc21
Activity [11]: Non-toxic
